From ChEMBL document CHEMBL3526119, “Effect of the CYP2C8 genotype on the pharmacokinetics and pharmacodynamics of repaglinide” (Drug Metab Dispos, 2011) come the findings set out here.

A short description of series [1]: AUC (0 to infinity) in healthy white human with SLCO1B1 521TT/CYP2C8*1/*1 combined genotype at 2 mg, po. The class given is ADME, organism-based. Set-up: dose 2 mg, route oral, time infinity. As to conditions: plasma. The method, boiled down:
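Healthy Caucasians genotyped for CYP2C8*3 and SLCO1B1 521T>C were given a single oral 2 mg dose of repaglinide, and alcohol, caffeine and grapefruit were withheld. Plasma was sampled before dosing and at 15 times from 0.25 to 24 h. Drug was measured by LC-MS/MS against diclofenac internal standard, linear 0.098–79.139 µg/L. Noncompartmental analysis: Cmax taken as observed; AUC by linear/log-linear trapezoidal rule extrapolated to infinity.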

The next series has as its system Homo sapiens. The series is described as follows: Maximal change in blood glucose concentration in healthy white human plasma at 2 mg, po up to 6 hrs. As to conditions: in vivo. The class given is ADME, organism-based. The method, boiled down: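 Venous blood glucose was read at each blood sampling time after a single oral 2 mg dose, with fasting up to 6 h. […] Maximal change is the largest change from baseline. Mean change is the average difference between values up to 6 h post-dose and baseline.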

`CCOc1cc(CC(=O)N[C@@H](CC(C)C)c2ccccc2N2CCCCC2)ccc1C(=O)O` [REPAGLINIDE]: the AUC(0-inf) in series [1] is 92.3 ng·h/mL. Moreover, the Activity in the series with Homo sapiens was -1.69 mM.

In general, AUC(0-inf) refers to total exposure, with the tail of the curve extrapolated.
